Test results from ChEMBL document CHEMBL1140012, “Rapid hit to lead evaluation of pyrazolo[3,4-d]pyrimidin-4-one as selective and orally bioavailable mGluR1 antagonists” (Bioorg Med Chem Lett, 2007).
≈ marks a conversion by molar mass, not a printed value.

System: not listed separately
Assay: Half life in Sprague-Dawley rat at 1 mg/kg, iv
Format: ADME, organism-based
Set-up: dose 1 mg/kg, route intravenous
Conditions: in vivo

Row | half-life | SMILES
1 | 2.5 h | Cc1nc2c(cnn2-c2ccccc2)c(=O)n1-c1ccc(Br)cc1
2 | 1.5 h | Cc1nc2c(cnn2-c2cccc(S(N)(=O)=O)c2)c(=O)n1-c1ccc(Cl)cc1

Target: Metabotropic glutamate receptor 5 (Homo sapiens, UniProt P41594)
Sequence (P41594 whole entry): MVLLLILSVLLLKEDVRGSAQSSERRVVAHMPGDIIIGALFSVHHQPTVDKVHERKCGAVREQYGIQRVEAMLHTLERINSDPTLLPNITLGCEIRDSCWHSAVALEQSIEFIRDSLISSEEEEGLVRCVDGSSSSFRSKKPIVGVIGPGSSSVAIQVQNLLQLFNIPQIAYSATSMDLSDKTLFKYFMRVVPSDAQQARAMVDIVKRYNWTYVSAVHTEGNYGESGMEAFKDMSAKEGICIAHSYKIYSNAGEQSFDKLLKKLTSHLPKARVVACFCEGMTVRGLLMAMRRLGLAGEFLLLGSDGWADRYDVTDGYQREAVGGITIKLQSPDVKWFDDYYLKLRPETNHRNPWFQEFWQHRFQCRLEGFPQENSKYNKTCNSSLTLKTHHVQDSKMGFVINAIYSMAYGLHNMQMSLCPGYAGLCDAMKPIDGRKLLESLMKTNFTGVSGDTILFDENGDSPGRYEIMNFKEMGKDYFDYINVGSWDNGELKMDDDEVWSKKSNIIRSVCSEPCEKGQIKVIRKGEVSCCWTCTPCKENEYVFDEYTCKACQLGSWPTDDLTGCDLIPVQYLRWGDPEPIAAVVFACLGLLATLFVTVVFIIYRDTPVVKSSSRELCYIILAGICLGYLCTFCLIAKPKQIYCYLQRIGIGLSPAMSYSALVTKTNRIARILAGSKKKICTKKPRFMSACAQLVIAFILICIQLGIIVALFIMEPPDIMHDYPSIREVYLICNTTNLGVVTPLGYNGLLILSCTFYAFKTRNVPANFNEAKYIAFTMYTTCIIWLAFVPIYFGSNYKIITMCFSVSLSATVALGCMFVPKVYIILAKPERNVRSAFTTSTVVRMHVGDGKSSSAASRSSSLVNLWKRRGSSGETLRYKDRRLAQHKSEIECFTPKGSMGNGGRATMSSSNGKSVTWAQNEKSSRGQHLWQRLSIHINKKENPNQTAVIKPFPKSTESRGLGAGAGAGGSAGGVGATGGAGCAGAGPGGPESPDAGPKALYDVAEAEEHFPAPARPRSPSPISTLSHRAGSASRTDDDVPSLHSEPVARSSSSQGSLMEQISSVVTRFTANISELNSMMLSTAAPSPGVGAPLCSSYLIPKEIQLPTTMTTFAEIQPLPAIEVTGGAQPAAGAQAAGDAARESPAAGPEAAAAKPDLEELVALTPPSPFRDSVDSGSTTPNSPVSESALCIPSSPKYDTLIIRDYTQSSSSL
Assay: Antagonist activity at human mGluR5 receptor expressed in […] cells assessed as inhibition of glutamate-induced calcium flux by FLIPR assay
Format: functional, cell-based
Conditions: not given
Summary of the method: (§1)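 1321N1 cells transfected with human mGluR1 or human mGluR5 and co-expressing rat GLAST were used in a FLIPR calcium influx assay. Calcium flux was induced by 10 μM glutamate. IC50 is the concentration blocking 50% of that flux, given as the mean ± SEM of at least three determinations.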

Row | SMILES | IC50
3 | Cc1nc2c(cnn2-c2cccc(Cl)c2)c(=O)n1-c1ccc(Cl)cc1 | > 100 µM
4 | Cc1nc2c(cnn2CC2CCCCC2)c(=O)n1-c1ccc(Cl)cc1 | > 100 µM
5 | Cc1nc2c(cnn2-c2ccc(S(N)(=O)=O)cc2)c(=O)n1-c1ccc(Cl)cc1 | > 100 µM
6 | Cc1nc2c(cnn2-c2ccccc2)c(=O)n1-c1ccc(O)cc1 | > 100 µM
7 | Cc1nc2c(cnn2-c2ccccc2)c(=O)n1-c1ccc(S(N)(=O)=O)cc1 | > 100 µM

The next lines start with the values.

Row | IC50 | SMILES
8 | > 100 µM | Cc1nc2c(cnn2-c2cnccn2)c(=O)n1-c1ccc(Cl)cc1
9 | > 100 µM | Cc1nc2c(cnn2-c2ccccc2)c(=O)n1-c1ccc(OC(F)(F)F)cc1
10 | > 100 µM | Cc1nc2c(cnn2-c2ccccc2)c(=O)n1-c1ccc(Br)cc1
11 | 9.6 µM | Cc1nc2c(cnn2-c2ccccc2)c(=O)n1-c1ccc(Cl)cc1
12 | 2.8 µM | Cc1nc2c(cnn2-c2ccccc2)c(=O)n1N1CCCCC1
13 | > 100 µM | Cc1nc2c(cnn2-c2cccc(S(N)(=O)=O)c2)c(=O)n1-c1ccc(Cl)cc1

Target: Metabotropic glutamate receptor 1 (Homo sapiens, UniProt Q13255)
Sequence (Q13255 whole entry): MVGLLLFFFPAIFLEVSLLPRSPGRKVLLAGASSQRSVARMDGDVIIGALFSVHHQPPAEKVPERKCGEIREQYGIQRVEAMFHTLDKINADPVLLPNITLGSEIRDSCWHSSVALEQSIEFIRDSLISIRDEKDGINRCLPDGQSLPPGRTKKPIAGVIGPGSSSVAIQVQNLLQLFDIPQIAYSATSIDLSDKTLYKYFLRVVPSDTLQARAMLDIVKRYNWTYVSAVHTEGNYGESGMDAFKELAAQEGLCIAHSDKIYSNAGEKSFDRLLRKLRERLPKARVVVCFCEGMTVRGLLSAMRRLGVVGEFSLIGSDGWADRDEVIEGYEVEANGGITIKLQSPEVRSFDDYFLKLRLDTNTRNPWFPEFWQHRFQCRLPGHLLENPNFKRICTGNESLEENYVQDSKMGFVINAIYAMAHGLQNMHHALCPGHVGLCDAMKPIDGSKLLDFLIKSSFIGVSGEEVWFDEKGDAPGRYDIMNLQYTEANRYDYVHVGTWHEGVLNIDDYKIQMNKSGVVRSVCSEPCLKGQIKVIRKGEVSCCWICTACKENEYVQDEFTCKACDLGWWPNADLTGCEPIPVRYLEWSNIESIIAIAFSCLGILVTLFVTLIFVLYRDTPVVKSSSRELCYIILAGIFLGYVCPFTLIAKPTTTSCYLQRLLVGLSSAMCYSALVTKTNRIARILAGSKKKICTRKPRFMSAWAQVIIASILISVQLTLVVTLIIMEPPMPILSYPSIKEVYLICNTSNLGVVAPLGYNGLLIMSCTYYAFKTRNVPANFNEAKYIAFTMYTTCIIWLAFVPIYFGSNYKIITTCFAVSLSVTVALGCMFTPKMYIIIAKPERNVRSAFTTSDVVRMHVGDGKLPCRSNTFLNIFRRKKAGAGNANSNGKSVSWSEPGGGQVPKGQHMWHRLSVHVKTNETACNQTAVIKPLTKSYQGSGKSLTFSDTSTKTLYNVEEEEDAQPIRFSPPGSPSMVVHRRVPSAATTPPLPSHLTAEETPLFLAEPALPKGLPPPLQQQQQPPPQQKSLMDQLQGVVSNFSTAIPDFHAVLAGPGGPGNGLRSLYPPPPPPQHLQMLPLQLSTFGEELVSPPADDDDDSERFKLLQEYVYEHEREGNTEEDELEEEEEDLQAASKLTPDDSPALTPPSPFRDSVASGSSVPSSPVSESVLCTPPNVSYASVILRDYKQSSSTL
Assay: Antagonist activity at human mGluR1 receptor expressed in […] cells assessed as inhibition of glutamate-induced calcium flux by FLIPR assay
Format: functional, cell-based
Conditions: not given
Summary of the method: as §1

Row | SMILES | IC50
14 | Cc1nc2c(cnn2-c2cccc(Cl)c2)c(=O)n1-c1ccc(Cl)cc1 | 0.22 µM
15 | Cc1nc2c(cnn2CC2CCCCC2)c(=O)n1-c1ccc(Cl)cc1 | > 100 µM
16 | Cc1nc2c(cnn2-c2ccc(S(N)(=O)=O)cc2)c(=O)n1-c1ccc(Cl)cc1 | 1.41 µM
17 | Cc1nc2c(cnn2-c2ccccc2)c(=O)n1-c1ccc(O)cc1 | 2.4 µM
18 | Cc1nc2c(cnn2-c2ccccc2)c(=O)n1-c1ccc(S(N)(=O)=O)cc1 | > 100 µM

Further lines, results first:

Row | IC50 | SMILES
19 | > 100 µM | Cc1nc2c(cnn2-c2cnccn2)c(=O)n1-c1ccc(Cl)cc1
20 | > 100 µM | Cc1nc2c(cnn2-c2ccccc2)c(=O)n1-c1ccc(OC(F)(F)F)cc1
21 | 0.078 µM | Cc1nc2c(cnn2-c2ccccc2)c(=O)n1-c1ccc(Br)cc1
22 | 0.242 µM | Cc1nc2c(cnn2-c2ccccc2)c(=O)n1-c1ccc(Cl)cc1
23 | 0.091 µM | Cc1nc2c(cnn2-c2ccccc2)c(=O)n1N1CCCCC1
24 | 0.127 µM | Cc1nc2c(cnn2-c2cccc(S(N)(=O)=O)c2)c(=O)n1-c1ccc(Cl)cc1

System: not listed separately
Assay: Cmax in Sprague-Dawley rat at 1 mg/kg, po
Format: ADME, organism-based
Set-up: dose 1 mg/kg, route oral
Conditions: in vivo

Row | Cmax | SMILES
25 | 30 ng/mL | Cc1nc2c(cnn2-c2ccccc2)c(=O)n1-c1ccc(Br)cc1
26 | 2100 ng/mL | Cc1nc2c(cnn2-c2cccc(S(N)(=O)=O)c2)c(=O)n1-c1ccc(Cl)cc1

System: Rattus norvegicus
Assay: (§2) Tmax in Sprague-Dawley rat at 1 mg/kg, ip
Format: ADME, organism-based
Set-up: dose 1 mg/kg, route intraperitoneal
Conditions: in vivo

Row | Tmax | SMILES
27 | 0.25 h | Cc1nc2c(cnn2-c2ccccc2)c(=O)n1-c1ccc(Br)cc1

System: not listed separately
Assay: as §2
Format: ADME, organism-based
Set-up: dose 1 mg/kg, route intraperitoneal
Conditions: Sprague-Dawley, in vivo

Row | Tmax | SMILES
28 | 1.7 h | Cc1nc2c(cnn2-c2cccc(S(N)(=O)=O)c2)c(=O)n1-c1ccc(Cl)cc1

System: not listed separately
Assay: Metabolic stability assessed as intrinsic clearance in rat liver microsomes
Format: ADME, Microsome
Conditions: not given
Summary of the method: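 Intrinsic clearance was measured in rat liver microsomes and reported as scaled intrinsic clearance.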

Row | CLint scaled | SMILES
29 | 115 mL/min/kg | Cc1nc2c(cnn2-c2ccccc2)c(=O)n1-c1ccc(Br)cc1
30 | 183 mL/min/kg | Cc1nc2c(cnn2-c2cccc(Cl)c2)c(=O)n1-c1ccc(Cl)cc1
31 | 117 mL/min/kg | Cc1nc2c(cnn2-c2ccccc2)c(=O)n1-c1ccc(Cl)cc1
32 | 1800 mL/min/kg | Cc1nc2c(cnn2-c2ccccc2)c(=O)n1N1CCCCC1
33 | < 41.7 mL/min/kg | Cc1nc2c(cnn2-c2cccc(S(N)(=O)=O)c2)c(=O)n1-c1ccc(Cl)cc1

System: not listed separately
Assay: Volume of distribution at terminal phase in Sprague-Dawley rat at 1 mg/kg, iv
Format: ADME, organism-based
Set-up: dose 1 mg/kg, route intravenous
Conditions: in vivo, read-out: Vbeta

Row | Vd | SMILES
34 | 3.1 L/kg | Cc1nc2c(cnn2-c2ccccc2)c(=O)n1-c1ccc(Br)cc1
35 | 0.4 L/kg | Cc1nc2c(cnn2-c2cccc(S(N)(=O)=O)c2)c(=O)n1-c1ccc(Cl)cc1

System: not listed separately
Assay: AUC in Sprague-Dawley rat at 1 mg/kg, iv
Format: ADME, organism-based
Set-up: dose 1 mg/kg, route intravenous
Conditions: plasma

Row | AUC | SMILES
36 | 1280 ng·h/mL | Cc1nc2c(cnn2-c2ccccc2)c(=O)n1-c1ccc(Br)cc1
37 | 6150 ng·h/mL | Cc1nc2c(cnn2-c2cccc(S(N)(=O)=O)c2)c(=O)n1-c1ccc(Cl)cc1

System: Rattus norvegicus
Assay: Clearance in Sprague-Dawley rat at 1 mg/kg, iv
Format: ADME, organism-based
Set-up: dose 1 mg/kg, route intravenous
Conditions: in vivo

Row | clearance | SMILES
38 | 13.3 mL/min/kg | Cc1nc2c(cnn2-c2ccccc2)c(=O)n1-c1ccc(Br)cc1
39 | 3.33 mL/min/kg | Cc1nc2c(cnn2-c2cccc(S(N)(=O)=O)c2)c(=O)n1-c1ccc(Cl)cc1

System: not listed separately
Assay: Tmax in Sprague-Dawley rat at 1 mg/kg, po
Format: ADME, organism-based
Set-up: dose 1 mg/kg, route oral
Conditions: in vivo

Row | Tmax | SMILES
40 | 1.3 h | Cc1nc2c(cnn2-c2ccccc2)c(=O)n1-c1ccc(Br)cc1
41 | 1.2 h | Cc1nc2c(cnn2-c2cccc(S(N)(=O)=O)c2)c(=O)n1-c1ccc(Cl)cc1

System: not listed separately
Assay: Aqueous solubility of the compound
Format: physicochemical
Conditions: buffer

Row | solubility | SMILES
42 | 14 µM (≈ 5.34 µg/mL) | Cc1nc2c(cnn2-c2ccccc2)c(=O)n1-c1ccc(Br)cc1
43 | 11 µM (≈ 4.08 µg/mL) | Cc1nc2c(cnn2-c2cccc(Cl)c2)c(=O)n1-c1ccc(Cl)cc1
44 | 18 µM (≈ 6.06 µg/mL) | Cc1nc2c(cnn2-c2ccccc2)c(=O)n1-c1ccc(Cl)cc1
45 | 19 µM (≈ 5.88 µg/mL) | Cc1nc2c(cnn2-c2ccccc2)c(=O)n1N1CCCCC1
46 | 42 µM (≈ 17.5 µg/mL) | Cc1nc2c(cnn2-c2cccc(S(N)(=O)=O)c2)c(=O)n1-c1ccc(Cl)cc1

System: not listed separately
Assay: Half life in Sprague-Dawley rat at 1 mg/kg, po
Format: ADME, organism-based
Set-up: dose 1 mg/kg, route oral
Conditions: in vivo

Row | half-life | SMILES
47 | 1.3 h | Cc1nc2c(cnn2-c2ccccc2)c(=O)n1-c1ccc(Br)cc1
48 | 1.2 h | Cc1nc2c(cnn2-c2cccc(S(N)(=O)=O)c2)c(=O)n1-c1ccc(Cl)cc1

System: not listed separately
Assay: Oral bioavailability in Sprague-Dawley rat at 1 mg/kg
Format: ADME, organism-based
Conditions: in vivo

Row | bioavailability | SMILES
49 | 8% | Cc1nc2c(cnn2-c2ccccc2)c(=O)n1-c1ccc(Br)cc1

System: Rattus norvegicus
Assay: (§3) Cmax in Sprague-Dawley rat at 1 mg/kg, ip
Format: ADME, organism-based
Set-up: dose 1 mg/kg, route intraperitoneal
Conditions: in vivo

Row | Cmax | SMILES
50 | 170 ng/mL | Cc1nc2c(cnn2-c2ccccc2)c(=O)n1-c1ccc(Br)cc1

System: not listed separately
Assay: as §3
Format: ADME, organism-based
Set-up: dose 1 mg/kg, route intraperitoneal
Conditions: Sprague-Dawley, in vivo

Row | Cmax | SMILES
51 | 1540 ng/mL | Cc1nc2c(cnn2-c2cccc(S(N)(=O)=O)c2)c(=O)n1-c1ccc(Cl)cc1

System: not listed separately
Assay: Permeability of the compound
Format: ADME
Conditions: not told; read-out: permeability
Summary of the method: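 Passive membrane permeability was measured and reported in ×10^-6 cm/s.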

Row | Papp | SMILES
52 | 19.4 ×10⁻⁶ cm/s | Cc1nc2c(cnn2-c2ccccc2)c(=O)n1-c1ccc(Br)cc1
53 | 5.6 ×10⁻⁶ cm/s | Cc1nc2c(cnn2-c2cccc(Cl)c2)c(=O)n1-c1ccc(Cl)cc1
54 | 29.6 ×10⁻⁶ cm/s | Cc1nc2c(cnn2-c2ccccc2)c(=O)n1-c1ccc(Cl)cc1
55 | 5.49 ×10⁻⁶ cm/s | Cc1nc2c(cnn2-c2ccccc2)c(=O)n1N1CCCCC1
56 | 17.6 ×10⁻⁶ cm/s | Cc1nc2c(cnn2-c2cccc(S(N)(=O)=O)c2)c(=O)n1-c1ccc(Cl)cc1

System: Rattus norvegicus
Assay: (§4) AUC in Sprague-Dawley rat at 1 mg/kg, ip
Format: ADME, organism-based, Plasma
Set-up: dose 1 mg/kg, route intraperitoneal
Conditions: in vivo

Row | AUC | SMILES
57 | 389 ng·h/mL | Cc1nc2c(cnn2-c2ccccc2)c(=O)n1-c1ccc(Br)cc1

System: not listed separately
Assay: as §4
Format: ADME, organism-based, Plasma
Set-up: dose 1 mg/kg, route intraperitoneal
Conditions: Sprague-Dawley, plasma

Row | AUC | SMILES
58 | 7790 ng·h/mL | Cc1nc2c(cnn2-c2cccc(S(N)(=O)=O)c2)c(=O)n1-c1ccc(Cl)cc1

System: not listed separately
Assay: AUC in Sprague-Dawley rat at 1 mg/kg, po
Format: ADME, organism-based
Set-up: dose 1 mg/kg, route oral
Conditions: plasma

Row | AUC | SMILES
59 | 100 ng·h/mL | Cc1nc2c(cnn2-c2ccccc2)c(=O)n1-c1ccc(Br)cc1
60 | 6240 ng·h/mL | Cc1nc2c(cnn2-c2cccc(S(N)(=O)=O)c2)c(=O)n1-c1ccc(Cl)cc1

System: Rattus norvegicus
Assay: (§5) Half life in Sprague-Dawley rat at 1 mg/kg, ip
Format: ADME, organism-based
Set-up: dose 1 mg/kg, route intraperitoneal
Conditions: in vivo

Row | t1/2 | SMILES
61 | 0.25 h | Cc1nc2c(cnn2-c2ccccc2)c(=O)n1-c1ccc(Br)cc1

System: not listed separately
Assay: as §5
Format: ADME, organism-based
Set-up: dose 1 mg/kg, route intraperitoneal
Conditions: Sprague-Dawley, in vivo

Row | half-life | SMILES
62 | 1.7 h | Cc1nc2c(cnn2-c2cccc(S(N)(=O)=O)c2)c(=O)n1-c1ccc(Cl)cc1

System: not listed separately
Assay: Bioavailability in Sprague-Dawley rat at 1 mg/kg, ip
Format: ADME, organism-based
Conditions: in vivo

Row | bioavailability | SMILES
63 | 30% | Cc1nc2c(cnn2-c2ccccc2)c(=O)n1-c1ccc(Br)cc1
